Laboratory results taken from ChEMBL document CHEMBL1649224, “Involvement of pmrAB and phoPQ in polymyxin B adaptation and inducible resistance in non-cystic fibrosis clinical isolates of Pseudomonas aeruginosa” (2009).
Calls of active or inactive are those of the source. The rule behind the calls is not given here.

Legend:
[1] = test system: Pseudomonas aeruginosa; test: Antibacterial activity against Pseudomonas aeruginosa isolate 9BR by Etest in presence of beta-lactamase inhibitor Tazobactam; type: functional
[2] = test system: Pseudomonas aeruginosa; test: Antibacterial activity against Pseudomonas aeruginosa isolate 19BR by Etest in presence of beta-lactamase inhibitor Tazobactam; type: functional
[3] = test system: Pseudomonas aeruginosa; test: Antibacterial activity against Pseudomonas aeruginosa isolate 213BR by Etest in presence of beta-lactamase inhibitor Tazobactam; type: functional
[4] = test system: Pseudomonas aeruginosa; test: Antibacterial activity against Pseudomonas aeruginosa isolate 9BR assessed as lowest concentration at which no growth observed after 48 hrs by broth microdilution method; type: functional, organism-based
[5] = test system: Pseudomonas aeruginosa; test: Antibacterial activity against Pseudomonas aeruginosa isolate 19BR assessed as lowest concentration at which no growth observed after 48 hrs by broth microdilution method; type: functional, organism-based
Procedure, shortened: (§1)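 Broth microdilution per CLSI M7-A6/M100-S15 in cation-adjusted Mueller-Hinton broth, 37°C, 48 h; polymyxin B 0.03 to 32 μg/ml, triplicate runs per isolate. Liberal MIC read as the lowest-concentration well without visible growth; skipped wells (isolated no-growth wells below wells with growth) noted.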

[6] = test system: Pseudomonas aeruginosa; test: Antibacterial activity against Pseudomonas aeruginosa isolate 213BR assessed as lowest concentration at which no growth observed after 48 hrs by broth microdilution method; type: functional, organism-based; procedure, shortened: as §1
[7] = test system: Pseudomonas aeruginosa; test: Antibacterial activity against Pseudomonas aeruginosa isolate 9BR assessed as growth after the skipped wells was observed after 48 hrs by broth microdilution method; type: functional, organism-based
[8] = test system: Pseudomonas aeruginosa; test: Antibacterial activity against Pseudomonas aeruginosa isolate 19BR assessed as growth after the skipped wells was observed after 48 hrs by broth microdilution method; type: functional, organism-based
[9] = test system: Pseudomonas aeruginosa; test: Antibacterial activity against Pseudomonas aeruginosa isolate 213BR assessed as growth after the skipped wells was observed after 48 hrs by broth microdilution method; type: functional, organism-based
[10] = test system: Pseudomonas aeruginosa; test: Antimicrobial activity against Pseudomonas aeruginosa isolate 19BR assessed as inhibition of growth at 2 ug/ml after 24 hrs; type: functional, organism-based
Procedure, shortened: (§2)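 Growth curves run in triplicate: overnight cultures diluted 1:20 into cation-adjusted Mueller-Hinton broth with 0, 0.125 or 2 μg/ml polymyxin B; OD600 read every 20 min for 24 h.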

[11] = test system: Pseudomonas aeruginosa; test: Antimicrobial activity against Pseudomonas aeruginosa isolate 213BR assessed as inhibition of growth at 2 ug/ml after 24 hrs; type: functional, organism-based; procedure, shortened: as §2
[12] = test system: Pseudomonas aeruginosa; test: Increase in arnB gene expression in compound-resistant Pseudomonas aeruginosa isolate 9BR by quantitative PCR analysis; type: functional, organism-based
Procedure, shortened: (§3)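 Cells taken from MIC-plate wells at 0, 0.125 or 2 μg/ml polymyxin B, regrown in 10 ml CAMHB at the same level, shaken at 37°C to OD600 0.5. Total RNA (4 μg) reverse-transcribed; qPCR normalised to rpsL and expressed relative to PAO1 without polymyxin B. Triplicate cultures on separate days from individual MIC plates, each run at least in duplicate.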

[13] = test system: Pseudomonas aeruginosa; test: Increase in PA4773 gene expression in compound-resistant Pseudomonas aeruginosa isolate 9BR by quantitative PCR analysis; type: functional, organism-based; procedure, shortened: as §3
[14] = test system: Pseudomonas aeruginosa; test: Effect on phoQ gene expression in Pseudomonas aeruginosa PAO1 at 2 ug/ml by quantitative PCR analysis; type: functional, organism-based
Procedure, shortened: (§4)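 Cells from MIC plate wells regrown in cation-adjusted Mueller-Hinton broth with 0, 0.125 or 2 μg/ml polymyxin B at 37°C with shaking to OD600 0.5. Total RNA (4 μg) reverse-transcribed for qPCR of phoQ, arnB and PA4773, with rpsL as control. Expression is relative to untreated PAO1; triplicate biological repeats, each at least in duplicate.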

[15] = test system: Pseudomonas aeruginosa; test: Effect on arnB gene expression in Pseudomonas aeruginosa PAO1 at 2 ug/ml by quantitative PCR analysis; type: functional, organism-based; procedure, shortened: as §4
[16] = test system: Pseudomonas aeruginosa; test: Effect on PA4773 gene expression in Pseudomonas aeruginosa PAO1 at 2 ug/ml by quantitative PCR analysis; type: functional, organism-based; procedure, shortened: as §4
[17] = test system: Pseudomonas aeruginosa; test: Increase in phoQ gene expression in Pseudomonas aeruginosa isolate 19BR at 2 ug/ml by quantitative PCR analysis; type: functional, organism-based; procedure, shortened: as §4
[18] = test system: Pseudomonas aeruginosa; test: Increase in arnB gene expression in Pseudomonas aeruginosa isolate 19BR at 2 ug/ml by quantitative PCR analysis; type: functional, organism-based; procedure, shortened: as §4
[19] = test system: Pseudomonas aeruginosa; test: Increase in PA4773 gene expression in Pseudomonas aeruginosa isolate 19BR at 2 ug/ml by quantitative PCR analysis; type: functional, organism-based; procedure, shortened: as §4
[20] = test system: Pseudomonas aeruginosa; test: Increase in phoQ gene expression in Pseudomonas aeruginosa isolate 213BR at 2 ug/ml by quantitative PCR analysis; type: functional, organism-based; procedure, shortened: as §4
[21] = test system: Pseudomonas aeruginosa; test: Increase in arnB gene expression in Pseudomonas aeruginosa isolate 213BR at 2 ug/ml by quantitative PCR analysis; type: functional, organism-based; procedure, shortened: as §4
[22] = test system: Pseudomonas aeruginosa; test: Increase in PA4773 gene expression in Pseudomonas aeruginosa isolate 213BR at 2 ug/ml by quantitative PCR analysis; type: functional, organism-based; procedure, shortened: as §4
[23] = test system: Pseudomonas aeruginosa; test: Antimicrobial activity against Pseudomonas aeruginosa PAO1 assessed as outer membrane permeabilization by fluorescence spectrophotometer using NPN fluorescent probe; type: functional, organism-based
Procedure, shortened: (§5)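 Cells grown in cation-adjusted Mueller-Hinton broth with 0, 0.125 or 2 μg/ml polymyxin B (preincubation), subcultured 1:100 to mid-log, washed, resuspended to OD600 0.5 in 5 mM HEPES pH 7.2 with 5 μM CCCP. NPN 10 μM final added for baseline. Polymyxin B then added at 0.25–64 μg/ml final; fluorescence ex 350/em 420 nm.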

[24] = test system: Pseudomonas aeruginosa; test: Antimicrobial activity against Pseudomonas aeruginosa isolate 19BR assessed as outer membrane permeabilization by fluorescence spectrophotometer using NPN fluorescent probe; type: functional, organism-based; procedure, shortened: as §5
[25] = test system: Pseudomonas aeruginosa; test: Antimicrobial activity against Pseudomonas aeruginosa isolate 9BR assessed as outer membrane permeabilization by fluorescence spectrophotometer using NPN fluorescent probe; type: functional, organism-based; procedure, shortened: as §5
[26] = test system: Pseudomonas aeruginosa; test: Antimicrobial activity against Pseudomonas aeruginosa PAO1 assessed as outer membrane permeabilization at 4 ug/ml by fluorescence spectrophotometer using NPN fluorescent probe; type: functional, organism-based; procedure, shortened: as §5
[27] = test system: Pseudomonas aeruginosa; test: Antimicrobial activity against Pseudomonas aeruginosa isolate 9BR assessed as outer membrane permeabilization at => […] ug/ml by fluorescence spectrophotometer using NPN fluorescent probe; type: functional, organism-based
[28] = test system: Pseudomonas aeruginosa; test: Antimicrobial activity against Pseudomonas aeruginosa isolate 19BR assessed as outer membrane permeabilization at => 8 ug/ml by fluorescence spectrophotometer using NPN fluorescent probe; type: functional, organism-based; procedure, shortened: as §5
[29] = test system: Pseudomonas aeruginosa; test: Antimicrobial activity against Pseudomonas aeruginosa PAO1 assessed as outer membrane permeabilization at 0.125 ug/ml by fluorescence spectrophotometer using NPN fluorescent probe; type: functional, organism-based; procedure, shortened: as §5
[30] = test system: Pseudomonas aeruginosa; test: Antimicrobial activity against 2 ug/ml compound pretreated Pseudomonas aeruginosa isolate 9BR assessed as outer membrane permeabilization at 8 ug/ml by fluorescence spectrophotometer using NPN fluorescent probe; type: functional, organism-based; procedure, shortened: as §5
[31] = test system: Pseudomonas aeruginosa; test: Antimicrobial activity against 2 ug/ml compound pretreated Pseudomonas aeruginosa isolate 19BR assessed as outer membrane permeabilization at 8 ug/ml by fluorescence spectrophotometer using NPN fluorescent probe; type: functional, organism-based; procedure, shortened: as §5
[32] = test system: Pseudomonas aeruginosa; test: Antibacterial activity against Pseudomonas aeruginosa isolate 9BR by Etest; type: functional
[33] = test system: Pseudomonas aeruginosa; test: Antibacterial activity against Pseudomonas aeruginosa isolate 19BR by Etest; type: functional
[34] = test system: Pseudomonas aeruginosa; test: Antibacterial activity against Pseudomonas aeruginosa isolate 213BR by Etest; type: functional
[35] = test system: Pseudomonas aeruginosa; test: Antimicrobial activity against Pseudomonas aeruginosa isolate 9BR assessed as inhibition of growth at 0.25 ug/ml after 24 hrs; type: functional, organism-based

## CCN1CCN(C(=O)N[C@@H](C(=O)N[C@@H]2C(=O)N3[C@@H]2SC(C)(C)[C@@H]3C(=O)O)c2ccccc2)C(=O)C1=O [PIPERACILLIN]
[1]
  MIC: 96 µg/mL
[2]
  MIC: 64 µg/mL
[3]
  MIC: 96 µg/mL

## COLISTIN
[4]
  MIC: 32 µg/mL
[5]
  MIC: 4 µg/mL
[6]
  MIC: 2 µg/mL
[7]
  MIC: 32 µg/mL
[8]
  MIC: 4 µg/mL
[9]
  MIC: 32 µg/mL

## POLYMYXIN B
[4]
  MIC: 64 µg/mL
[5]
  MIC: 0.25 µg/mL
[6]
  MIC: 0.5 µg/mL
[7]
  MIC: 64 µg/mL
[10]
  TIME: 6 h
[11]
  TIME: 4 h
[12]
  Activity: Dose-dependent effect
[13]
  Activity: Dose-dependent effect
[14]
  Activity: inactive
[15]
  Activity: inactive
[16]
  Activity: inactive
[17]
  Activity: Active
[18]
  Activity: Active
[19]
  Activity: Active
[20]
  Activity: Active
[21]
  Activity: Active
[22]
  Activity: Active
[23]
  Activity: Dose-dependent effect
[24]
  Activity: Dose-dependent effect
[25]
  Activity: Dose-dependent effect
[26]
  Activity: Active
[27]
  Activity: Active
[28]
  Activity: Active
[29]
  Activity: Active
[30]
  Activity: inactive
[31]
  Activity: inactive
[8]
  MIC: 8 µg/mL
[9]
  MIC: 8 µg/mL
[32]
  MIC: 4 µg/mL
[33]
  MIC: 1.5 µg/mL
[34]
  MIC: 1.5 µg/mL
[35]
  inhibition: inactive

## C[C@@H](O)[C@H]1C(=O)N2C(C(=O)O)=C(S[C@@H]3CN[C@H](C(=O)N(C)C)C3)[C@H](C)[C@H]12 [MEROPENEM]
[32]
  MIC: > 32 µg/mL
[33]
  MIC: > 32 µg/mL
[34]
  MIC: > 32 µg/mL

## CO/N=C(\C(=O)N[C@@H]1C(=O)N2C(C(=O)[O-])=C(C[N+]3(C)CCCC3)CS[C@H]12)c1csc(N)n1 [CEFEPIME]
[32]
  MIC: > 256 µg/mL
[33]
  MIC: > 256 µg/mL
[34]
  MIC: > 256 µg/mL

## O=C(O)c1cn(C2CC2)c2cc(N3CCNCC3)c(F)cc2c1=O [CIPROFLOXACIN]
[32]
  MIC: > 32 µg/mL
[33]
  MIC: > 32 µg/mL
[34]
  MIC: > 32 µg/mL

## CC(C)(O/N=C(\C(=O)N[C@@H]1C(=O)N2C(C(=O)[O-])=C(C[n+]3ccccc3)CS[C@H]12)c1csc(N)n1)C(=O)O [CEFTAZIDIME]
[32]
  MIC: > 256 µg/mL
[33]
  MIC: > 256 µg/mL
[34]
  MIC: > 256 µg/mL
